Assay results of several laboratories.
Effect on: metabolic stability
Host: human

O=c1c2c([nH]c3ccc(F)c(Oc4ccc(OC(F)(F)F)cc4)c13)CCCC2
half-life (liver microsomes; 1 µM; pH 7.4): 14.9 min

Cc1cc2c(C(=O)O)cccc2n1-c1nc2c(c(NCc3ccccc3)n1)CCCN2
half-life (liver microsomes; 1 µM; pH 7.4): > 120 min

Cc1ncsc1-c1ccc([C@H](CC(=O)N2CC3(C2)CN(c2ccc(C#Cc4ccc(C(=O)N5CCC(n6cc(-c7ccc8c(c7)CCN8C(=O)Cc7cccc(OC(F)(F)F)c7)c7c(N)ncnc76)CC5)cc4)cn2)C3)NC(=O)[C@@H]2C[C@@H](O)CN2C(=O)[C@@H](NC(=O)C2(F)CC2)C(C)(C)C)cc1
half-life (hepatocytes; 1 µM): > 120 min

Cc1c(C)n(Cc2cccc(OC(C)(C)C(=O)O)c2)c2ccc(C(=O)N[C@@H](C)c3ccc(C(C)(C)C)cc3)cc12
half-life (liver microsomes): > 60 min

Cc1cccc(CNC(=O)c2cn(CCNC(=O)c3ccccc3Sc3c([N+](=O)[O-])ncn3C)c3cc4c(cc3c2=O)OCO4)n1
half-life (blood; 1 µM; whole blood): 509 min

Cc1[nH]c(C)c(S(=O)(=O)Nc2ccc(C(F)(F)F)c(Cl)c2)c1C(=O)N1CCC(F)(F)C1
half-life (liver microsomes): 10.2 min

O=c1c2ccc(Oc3cccc(OC(F)(F)F)c3)cc2[nH]c2cc(Cl)cc(F)c12
half-life (liver microsomes; 1 µM; pH 7.4): > 60 min

O=c1c2cc(Cl)ncc2[nH]c(=S)n1Cc1cccnc1
half-life (liver microsomes; 1 µM; pH 7.4): > 186 min

OCc1ccc(-c2nn(Cc3ccccc3)c3ccccc23)o1
half-life (hepatocytes): 6.6 min

O=c1c2c([nH]c3cc(Oc4ccc(OC(F)(F)F)cc4)ccc13)CCCC2
half-life (liver microsomes; 1 µM; pH 7.4): 26.8 min

Cc1ccc2[nH]c(=S)n(Cc3cccnc3)c(=O)c2c1
half-life (liver microsomes; 1 µM; pH 7.4): 10.6 min

O=c1c2ccc(Oc3ccccc3OC(F)(F)F)cc2[nH]c2cc(Cl)cc(F)c12
half-life (liver microsomes; 1 µM; pH 7.4): > 60 min

CCOc1ccc(Nc2c3c(nc4ccccc24)CCC3)cc1
half-life (liver microsomes; 0.5 µM): 47 min

CCCN(CCC)CCOc1ccc2c(=O)c3c([nH]c2c1)CCCC3
half-life (liver microsomes; 1 µM; pH 7.4): > 60 min

O=C1CCC(N2Cc3cc(C4CCN(Cc5ccccc5)CC4)ccc3C2=O)C(=O)N1 (stereo not drawn)
half-life (liver microsomes; 1 µM): > 60 min

CN(C)CC(=O)OCc1cc2[nH]c(=S)n(Cc3cccnc3)c(=O)c2cc1Cl
half-life (liver microsomes; 1 µM; pH 7.4): < 5 min

O=C(N1CCCCC1)C12CC(c3ccccc3)(C1)C2
half-life (liver microsomes; 2 µM; pH 7.4): 70.2 min

C=CCn1c(=O)c2cnc(Nc3ccc(N4CCN(C)CC4)cc3)nc2n1-c1ccc2c(n1)[C@@](O)(CC)CC2
half-life (liver microsomes): 23 min
